In brackets after ≈: the same amount, converted by molar mass.
Legend:
[1] = test system: Klebsiella pneumoniae ATCC BAA-1705; assay: Inhibition of beta lactamase KPC-2 in Klebsiella pneumoniae ATCC BAA 1705 assessed as potentiation of ceftazidime-induced antibacterial activity by measuring ceftazidime MIC at 16 mg/L incubated for 18 hrs by broth dilution method
[2] = target: Class A carbapenemase KPC-2 (Escherichia coli) (UniProt A8DS27); assay: Inhibition of beta lactamase KPC-2 in Escherichia coli 76 assessed as potentiation of ceftazidime-induced antibacterial activity by measuring ceftazidime MIC at 16 mg/L incubated for 18 hrs by broth dilution method (reference value: >[…] mg/L)
Pseudomonas aeruginosa [3] = assay: Inhibition of beta lactamase VIM in Pseudomonas aeruginosa 698 assessed as potentiation of ceftazidime-induced antibacterial activity by measuring ceftazidime MIC at 16 mg/L incubated for 18 hrs by broth dilution method (reference value: […] mg/L)
Escherichia coli [4] = assay: Inhibition of beta lactamase CMY-2 in Escherichia coli 77 assessed as potentiation of ceftazidime-induced antibacterial activity by measuring diameter of zone inhibition at 0.3 mg incubated for 18 hrs in presence of 30 ug ceftazidime by CLSI disc diffusion method (Rvb=13 mm)
Outline: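 AmpC combination disc test on Mueller-Hinton agar, following EUCAST guidance and Yagi et al. Inhibition zones were compared between a CAZ-30 disc and a ceftazidime disc plus agent or PBA, each at 0.3 mg per disc. Plates were incubated at 35 °C for 18 h. A zone difference of at least 5 mm was counted as inhibition.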

[5] = test system: Klebsiella pneumoniae ATCC BAA-1705; assay: Inhibition of beta lactamase KPC in Klebsiella pneumoniae ATCC BAA 1705 assessed as potentiation of meropenem-induced antibacterial activity by measuring diameter of zone inhibition at 0.3 mg incubated for 18 hrs in presence of 10 ug meropenem by CLSI disc diffusion method (Rvb=[…] mm)
Acinetobacter baumannii = assay: Inhibition of beta lactamase OXA-24 in Acinetobacter baumannii 181 assessed as potentiation of ceftazidime-induced antibacterial activity by measuring ceftazidime MIC at 16 mg/L incubated for 18 hrs by broth dilution method (reference value: >[…] mg/L)
Klebsiella pneumoniae [6] = assay: Inhibition of beta lactamase KPC-3 in Klebsiella pneumoniae 81 assessed as potentiation of ceftazidime-induced antibacterial activity by measuring ceftazidime MIC at 16 mg/L incubated for 18 hrs by broth dilution method (reference value: >[…] mg/L)
[7] = test system: Klebsiella pneumoniae 700603; assay: Inhibition of extended-spectrum beta lactamase in Klebsiella pneumoniae ATCC 700603 assessed as potentiation of ceftazidime-induced antibacterial activity by measuring diameter of zone inhibition at 0.3 mg incubated for 18 hrs in presence of 10 ug ceftazidime by CLSI disc diffusion method (Rvb=13 mm)
Outline: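 EUCAST ESBL combination disc test on Mueller-Hinton agar. Zones were compared between a ceftazidime or cefotaxime disc alone and the same disc plus agent at 0.3 mg per disc. Clavulanic acid discs at 0.01 mg per disc served as reference. Plates were incubated at 35 °C for 18 h. A difference of at least 5 mm was counted as inhibition.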

Klebsiella pneumoniae [8] = assay: Inhibition of beta lactamase CMY-2 in Klebsiella pneumoniae 78 assessed as potentiation of ceftazidime-induced antibacterial activity by measuring ceftazidime MIC at 16 mg/L incubated for 18 hrs by broth dilution method (reference value: >[…] mg/L)
Klebsiella pneumoniae [9] = assay: Inhibition of beta lactamase KPC-3 in Klebsiella pneumoniae 81 assessed as potentiation of meropenem-induced antibacterial activity by measuring meropenem MIC at 16 mg/L incubated for 18 hrs by broth dilution method (reference value: […] mg/L)
Escherichia coli [10] = assay: Inhibition of beta lactamase KPC-3 in Escherichia coli 82 TR assessed as potentiation of ceftazidime-induced antibacterial activity by measuring ceftazidime MIC at 16 mg/L incubated for 18 hrs by broth dilution method (reference value: […] mg/L)
Escherichia coli [11] = assay: Inhibition of beta lactamase KPC-3 in Escherichia coli 82 TR assessed as potentiation of meropenem-induced antibacterial activity by measuring meropenem MIC at 16 mg/L incubated for 18 hrs by broth dilution method (reference value: 2 mg/L)
Pseudomonas aeruginosa [12] = assay: Inhibition of beta lactamase AmpC in Pseudomonas aeruginosa 700 assessed as potentiation of ceftazidime-induced antibacterial activity by measuring ceftazidime MIC at 16 mg/L incubated for 18 hrs by broth dilution method (reference value: >[…] mg/L)
Pseudomonas aeruginosa [13] = assay: Inhibition of beta lactamase OXA-15 in Pseudomonas aeruginosa 852 assessed as potentiation of ceftazidime-induced antibacterial activity by measuring ceftazidime MIC at 16 mg/L incubated for 18 hrs by broth dilution method (reference value: >[…] mg/L)
Klebsiella pneumoniae [14] = assay: Inhibition of beta lactamase KPC-3 in Klebsiella pneumoniae 83 assessed as potentiation of ceftazidime-induced antibacterial activity by measuring ceftazidime MIC at 16 mg/L incubated for 18 hrs by broth dilution method (reference value: >[…] mg/L)
[15] = test system: Klebsiella pneumoniae ATCC BAA-1705; assay: Inhibition of beta lactamase KPC-2 in Klebsiella pneumoniae ATCC BAA 1705 assessed as potentiation of meropenem-induced antibacterial activity by measuring meropenem MIC at 16 mg/L incubated for 18 hrs by broth dilution method (reference value: […] mg/L)
[16] = test system: Stenotrophomonas maltophilia; assay: Bactericidal activity against Stenotrophomonas maltophilia ATCC 13637 measured after 18 hrs by CLSI broth dilution method; format: functional; details: ATCC 13637, 18 h
Outline: (§1)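 Strains stored at -80 °C and subcultured twice on tryptic soy agar before testing. Compounds dissolved in DMSO. […] MBC then determined per CLSI recommendations.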

[17] = Cytotoxicity against human MRC5 cells assessed as cell viability at 4 ug/ml incubated for 72 hrs by MTT assay; format: cell-based; details: read-out: Activity
Outline: (§2)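 MRC-5 pd30 human fibroblasts grown in MEM with 10% FBS, 2 mM L-glutamine, penicillin/streptomycin and 1% non-essential amino acids at 37 °C, 5% CO2. Exponentially growing cells trypsinized and seeded at 8×10^3 cells/well, then dosed 18 h later with 2-fold dilutions (0.5% DMSO final) for 72 h. MTT (1 mg/ml final) added for 1 h at 37 °C, formazan dissolved in DMSO, OD read at 570 nm. Four replicates, expressed as % viable versus control.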

[18] = Cytotoxicity against human MRC5 cells assessed as cell viability at 2 ug/ml incubated for 72 hrs by MTT assay; format: cell-based; details: read-out: Activity; outline: as §2
[19] = Cytotoxicity against human MRC5 cells assessed as cell viability at 1 ug/ml incubated for 72 hrs by MTT assay; format: cell-based; details: read-out: Activity; outline: as §2
[20] = Cytotoxicity against human MRC5 cells assessed as cell viability at 16 ug/ml incubated for 72 hrs by MTT assay; format: cell-based; details: read-out: Activity; outline: as §2
[21] = Cytotoxicity against human MRC5 cells assessed as cell viability at 32 ug/ml incubated for 72 hrs by MTT assay; format: cell-based; details: read-out: Activity; outline: as §2
[22] = Cytotoxicity against human MRC5 cells assessed as cell viability at 0.5 ug/ml incubated for 72 hrs by MTT assay; format: cell-based; details: read-out: Activity; outline: as §2
Enterococcus faecalis = assay: Bactericidal activity against Enterococcus faecalis ATCC 29212 measured after 18 hrs by CLSI broth dilution method; format: functional; details: ATCC 29212, 18 h; outline: as §1
[23] = Dissociation constant, pKa2 of compound in 0.1 M NaOH by potentiometric analysis; format: physicochemical

Structure (SMILES)	MIC [1] [µg/mL]	MIC [2] [µg/mL]	MIC (Pseudomonas aeruginosa [3]) [µg/mL]	inhibition zone (IZ) (Escherichia coli [4]) [mm]	inhibition zone (IZ) [5] [mm]	MIC (Acinetobacter baumannii) [µg/mL]	MIC (Klebsiella pneumoniae [6]) [µg/mL]	inhibition zone (IZ) [7] [mm]	MIC (Klebsiella pneumoniae [8]) [µg/mL]	MIC (Klebsiella pneumoniae [9]) [µg/mL]	MIC (Escherichia coli [10]) [µg/mL]	MIC (Escherichia coli [11]) [µg/mL]	MIC (Pseudomonas aeruginosa [12]) [µg/mL]	MIC (Pseudomonas aeruginosa [13]) [µg/mL]	MIC (Klebsiella pneumoniae [14]) [µg/mL]	MIC [15] [µg/mL]	MBC [16] [µg/mL]	viability at 72 h, 4 ug/ml [17] [%]	viability at 72 h, 2 ug/ml [18] [%]	viability at 72 h, 1 ug/ml [19] [%]	also measured
C[Si]1(C)OB(O)c2c(F)c(F)c(F)c(F)c21	64	> 64	64	22	13	> 64	64	13	64	16	32	2	> 64	> 64	> 64	64	–	–	–	–	–
C[Si]1(C)OB(O)c2ccc(F)c(F)c21	64	> 64	64	22	14	> 64	64	13	64	8	32	2	> 64	> 64	> 64	64	400 (≈ 1870 µM)	111	113	114	viability at 72 h, 16 ug/ml [20]: 99%; viability at 72 h, 32 ug/ml [21]: 74%; viability at 72 h, 0.5 ug/ml [22]: 108%
C[Si]1(C)OB(O)c2ccc(B(O)O)cc21	64	> 64	64	22	18	> 64	64	13	64	4	32	0.25	32	> 64	64	32	–	129	124	117	viability at 72 h, 16 ug/ml [20]: 120%; viability at 72 h, 32 ug/ml [21]: 102%; viability at 72 h, 0.5 ug/ml [22]: 112%; MBC (Enterococcus faecalis): 400 µg/mL (≈ 1800 µM)
C[Si]1(C)OB(O)c2cc3c(c(F)c21)COB3O	64	> 64	64	20	12	> 64	64	13	> 64	8	32	1	> 64	> 64	> 64	64	–	108	116	112	viability at 72 h, 16 ug/ml [20]: 100%; viability at 72 h, 32 ug/ml [21]: 54.3%; viability at 72 h, 0.5 ug/ml [22]: 112%; pKa [23]: 8.6
C[Si]1(C)OB(O)c2ccc(Cl)c(Cl)c21	–	–	–	–	–	–	–	–	–	–	–	–	–	–	–	–	400 (≈ 1620 µM)	–	–	–	MBC (Enterococcus faecalis): 400 µg/mL (≈ 1620 µM)
C[Si]1(C)OB(O)c2ccc(Cl)cc21	–	–	–	–	–	–	–	–	–	–	–	–	–	–	–	–	200 (≈ 941 µM)	–	–	–	–
C[Si]1(C)OB(O)c2ccc(C(F)(F)F)cc21	–	–	–	–	–	–	–	–	–	–	–	–	–	–	–	–	–	–	–	–	MBC (Enterococcus faecalis): 50 µg/mL (≈ 203 µM)
C[Si]1(C)OB(O)c2c(F)c3c(c(F)c21)B(O)OC3	64	> 64	64	20	12	> 64	64	13	> 64	16	32	2	> 64	> 64	64	64	400 (≈ 1480 µM)	–	–	–	pKa [23]: 7.8
C[Si]1(C)OB(O)c2cc(B(O)O)cc(F)c21	–	–	–	–	–	–	–	–	–	–	–	–	–	–	–	–	–	–	–	–	pKa [23]: 10.2

— ChEMBL document CHEMBL4346672, “Antimicrobial and KPC/AmpC inhibitory activity of functionalized benzosiloxaboroles” (Eur J Med Chem, 2019)
